For orientation: IC50 means the concentration that gives 50% inhibition. One may read the MIC as the least concentration at which growth counts as inhibited.

≈ marks a conversion by molar mass, not a printed value.

One data set deals with Vero. Briefly: Cytotoxicity against african green monkey Vero cells after 72 hrs by MTT assay. It counts as cell-based. The note with it: Chlorocebus sabaeus. A digest of the protocol:
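Vero mammalian cells were exposed to compounds for 72 h, with testing at 62.5 µg/ml. Viability was read as cellular conversion of MTT to formazan (non-radioactive cell proliferation kit), and IC50 was reported.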

Data set [1] has as its system Mycobacterium tuberculosis. Briefly: Antimycobacterial activity against Mycobacterium tuberculosis ATCC 35801 infected in CD1 mouse assessed as bacterial load in lung at 25 mg/kg, ip after 10 days. Format: functional. The settings on record: route intraperitoneal. A digest of the protocol:
(§1)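 Six-week-old female CD-1 mice, six per group, infected intravenously via caudal vein with ~10⁷ viable M. tuberculosis ATCC 35801. Intraperitoneal dosing began 10 days after inoculation and ran 10 days. On day 35 post-infection, spleens and right lungs were removed and homogenized. Serial 10-fold dilutions were plated on 7H10 agar (37 °C, ambient air, 4 weeks). Log CFU compared against vehicle-treated controls.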

The subject of data set [2] is Mycobacterium tuberculosis. Briefly: Antimycobacterial activity against Mycobacterium tuberculosis H37Rv by agar dilution method. It counts as functional. A digest of the protocol: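 MIC by agar dilution on Middlebrook 7H11 agar supplemented with OADC, following an NCCLS-like procedure, run in duplicate. The MDR-TB clinical isolate was resistant to isoniazid, rifampicin, ethambutol and ofloxacin.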

Data set [3] has as its system Mycolicibacterium smegmatis. Briefly: Antimycobacterial activity against Mycobacterium smegmatis MC2 by agar dilution method. Format: functional. A digest of the protocol:
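Agar dilution on Middlebrook 7H11 agar supplemented with OADC, following an NCCLS-like procedure; MIC determined in duplicate against M. smegmatis ATCC 14468 (MC²).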
In general terms: In agar dilution, organisms are placed on agar that contains the substance at set levels.

For data set [4], the system named is Mycobacterium tuberculosis. Briefly: Antimycobacterial activity against Mycobacterium tuberculosis ATCC 35801 infected in CD1 mouse assessed as bacterial load in spleen at 25 mg/kg, ip after 10 days. Format: functional. The note with it: route intraperitoneal. A digest of the protocol:
as §1

In data set [5] the test system is Mus musculus. Put plainly: Phototoxicity in Swiss albino mouse assessed as ear thickness at 140 mg/kg, po after 48 hrs of irradiation. It counts as organism-based. More on the design: dose 140 mg/kg, route oral. The settings on record: in vivo. In a few lines: (§2)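 Female Swiss albino mice (about 2 months, 20–25 g), fasted at least 18 h, received a single oral gavage of 140 mg/kg. Groups: six per group; lomefloxacin HCl 140 mg/kg; vehicle 0.5% aqueous sodium carboxymethylcellulose at 10 ml/kg. Mice were UV-irradiated for 4 h (about 18 J/cm²). Both ears were scored for erythema, edema and ear thickness (left/right averaged) pre-dose, at end of irradiation, and at about 24, 48, 72 and 96 h. Ear thickness change from baseline was tested by Student's t-tests.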

Data set [6] has as its system Mus musculus. Put plainly: Phototoxicity in Swiss albino mouse assessed as ear thickness at 140 mg/kg, po after 96 hrs of irradiation. Set-up: dose 140 mg/kg, route oral. It counts as organism-based. The note with it: in vivo. A digest of the protocol:
as §2

For data set [7], the system named is Mus musculus. Briefly: (§3) Phototoxicity in Swiss albino mouse assessed as erythema incidence at 140 mg/kg, po after 48 hrs of irradiation. Format: organism-based. More on the design: dose 140 mg/kg, route oral. The note with it: in vivo. A digest of the protocol:
as §2

The subject of data set [8] is Mus musculus. Put plainly: Phototoxicity in Swiss albino mouse assessed as erythema incidence at 140 mg/kg, po after 96 hrs of irradiation. Format: organism-based. More on the design: dose 140 mg/kg, route oral. The settings on record: in vivo. In a few lines: as §2
Data set [9] concerns Mus musculus. Put plainly: Phototoxicity in Swiss albino mouse assessed as ear thickness at 140 mg/kg, po after 72 hrs of irradiation. Format: organism-based. More on the design: dose 140 mg/kg, route oral. The settings on record: in vivo. In a few lines:
as §2

For data set [10], the system named is Mus musculus. Described as §3. Format: organism-based. The note with it: in vivo. Set-up: dose 140 mg/kg, route oral. In a few lines:
as §2
The source holds these as a separate data set.

For data set [11], the system named is Mus musculus. Put plainly: Phototoxicity in Swiss albino mouse assessed as erythema incidence at 140 mg/kg, po after 24 hrs of irradiation. It counts as organism-based. More on the design: dose 140 mg/kg, route oral. The settings on record: in vivo. A digest of the protocol:
as §2

Data set [12] deals with Mus musculus. Briefly: Phototoxicity in Swiss albino mouse assessed as ear thickness at 140 mg/kg, po after 24 hrs of irradiation. It counts as organism-based. Set-up: dose 140 mg/kg, route oral. The settings on record: in vivo. A digest of the protocol:
as §2

In data set [13] the test system is Mus musculus. Put plainly: Phototoxicity in Swiss albino mouse assessed as erythema incidence at 140 mg/kg, po after 4 hrs of irradiation. The settings on record: in vivo. More on the design: dose 140 mg/kg, route oral. It counts as organism-based. In a few lines: as §2
Data set [14] deals with Mus musculus. Briefly: Phototoxicity in Swiss albino mouse assessed as ear thickness at 140 mg/kg, po after 4 hrs of irradiation. It counts as organism-based. More on the design: dose 140 mg/kg, route oral. The note with it: in vivo. In a few lines:
as §2

A short description of data set [15]: Inhibition of Mycobacterium smegmatis DNA gyrase supercoiling activity. Set-up: species or system Mycolicibacterium smegmatis.
Data set [16] can be described thus: Selectivity index, ratio of IC50 for african green monkey Vero cells to MIC for Mycobacterium tuberculosis H37Rv. It counts as functional. A digest of the protocol: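 Vero cells were exposed for 72 h, with viability read by MTT conversion to formazan to give the IC50. The MIC against H37Rv was by duplicate agar dilution on OADC-supplemented Middlebrook 7H11 agar. Index = Vero IC50 / MIC.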

Data set [17] deals with Mycobacterium tuberculosis. Briefly: Antimycobacterial activity against Mycobacterium tuberculosis ATCC 35801 infected in CD1 mouse assessed as bacterial load in lung at 50 mg/kg, ip after 10 days. The settings on record: route intraperitoneal. It counts as functional. A digest of the protocol: as §1
The test system of data set [18] is Mycobacterium tuberculosis. Briefly: Antimycobacterial activity against Mycobacterium tuberculosis ATCC 35801 infected in CD1 mouse assessed as bacterial load in spleen at 50 mg/kg, ip after 10 days. It counts as functional. The note with it: route intraperitoneal. A digest of the protocol:
as §1

Turning to `NNC(=O)c1ccncc1` [ISONIAZID], the IC50 in the data set with Vero was above 456 µM. For the same compound, the figures for the Log10 cfu in data set [1] and in data set [4] were 5.86 and 4.71, respectively. The MIC in [2] is 0.36 µM (≈ 0.0494 µg/mL); in [3] it was 45.6 µM (≈ 6.25 µg/mL).

As to `CCn1cc(C(=O)O)c(=O)c2cc(F)c(N3CCNC(C)C3)c(F)c21` (stereo not drawn) [LOMEFLOXACIN], the Activity with Mus musculus [5] is listed as 0.53 mm; in the data set with Mus musculus [6], 0.6 mm; in the data set with Mus musculus [7] it was “Toxic”; in the data set with Mus musculus [8], “Toxic”; in the data set with Mus musculus [9] it was 0.64 mm; in the data set with Mus musculus [10], “Toxic”. In addition, the Activity entry in the data set with Mus musculus [11] is reported as “Toxic”; with Mus musculus [12] it was 0.48 mm; in the data set with Mus musculus [13], “Toxic”; with Mus musculus [14], 0.4 mm.

On to `O=C(O)c1c(=O)c2cc(F)c(N3CCC4(CC3)OCCO4)cc2n2c1sc1ccccc12`, for which the Activity in the data set with Mus musculus [5] is reported as 0.3 mm; with Mus musculus [6], 0.3 mm; with Mus musculus [7] it was “Non-toxic”; in the data set with Mus musculus [8], “Non-toxic”; in the data set on Mus musculus [9], 0.28 mm; in the data set with Mus musculus [10], “Non-toxic”. Moreover, the Activity entry with Mus musculus [11] was “Non-toxic”; in the data set on Mus musculus [12], 0.31 mm; in the data set on Mus musculus [13], “Non-toxic”; in the data set with Mus musculus [14] it was 0.3 mm. The same compound yielded an IC50 in the data set with Vero above 138 µM. Also, the values for the MIC in [2] and in data set [3] were 0.86 µM (≈ 0.391 µg/mL) and 6.89 µM (≈ 3.13 µg/mL), respectively.

As to `O=C(O)c1c(=O)c2cc(F)c(N3CCC(O)(c4ccc(Cl)cc4)CC3)cc2n2c1sc1ccccc12`, the Activity was 0.29 mm in the data set on Mus musculus [5]; 0.3 mm in the data set with Mus musculus [6]; “Non-toxic” with Mus musculus [7]; “Non-toxic” in the data set with Mus musculus [8]; 0.32 mm in the data set on Mus musculus [9]; “Non-toxic” with Mus musculus [10]. In addition, the Activity result with Mus musculus [11] is “Non-toxic”; in the data set with Mus musculus [12], 0.31 mm; in the data set with Mus musculus [13] it was “Non-toxic”; in the data set on Mus musculus [14], 0.32 mm. Also, the IC50 with Vero amounted to 120 µM; in data set [15], 40 µg/mL (≈ 76.5 µM). Besides, the MIC turned out to be 0.36 µM (≈ 0.188 µg/mL) in [2] and 2.98 µM (≈ 1.56 µg/mL) in [3].

On to `CCN(CC)C(=O)C1CCCN(c2cc3c(cc2F)c(=O)c(C(=O)O)c2sc4ccccc4n23)C1` (stereo not drawn), for which the Activity with Mus musculus [5] is given as 0.29 mm; in the data set with Mus musculus [6], 0.28 mm; in the data set on Mus musculus [7], “Non-toxic”; in the data set on Mus musculus [8] it was “Non-toxic”; in the data set on Mus musculus [9], 0.3 mm; in the data set on Mus musculus [10] it was “Non-toxic”. Besides, the Activity result in the data set with Mus musculus [11] is “Non-toxic”; in the data set with Mus musculus [12], 0.29 mm; in the data set with Mus musculus [14] it was 0.29 mm. In addition, the IC50 with Vero is 126 µM; in data set [15], 40 µg/mL (≈ 80.7 µM). Moreover, the Selectivity index in data set [16] was 1576. Moreover, the values for the Log10 cfu in data set [17] and in data set [18] were 5.21 and 5.9, respectively. Further, the MIC in data set [2] came to 0.18 µM (≈ 0.0892 µg/mL); in data set [3] it was 3.15 µM (≈ 1.56 µg/mL).

In the data set on Vero, `COc1c(N2CCNC(C)C2)c(F)cc2c(=O)c(C(=O)O)cn(C3CC3)c12` (stereo not drawn) [GATIFLOXACIN] yielded an IC50 above 155 µM. Besides, the Log10 cfu is on record as 6.02 in [17] and 6.92 in [18]. In addition, the MIC came out at 1.04 µM (≈ 0.39 µg/mL) in data set [2] and 2.08 µM (≈ 0.781 µg/mL) in data set [3].

The record behind these values is ChEMBL document CHEMBL1142419, “Antimycobacterial activities of novel 2-(sub)-3-fluoro/nitro-5,12-dihydro-5-oxobenzothiazolo[3,2-a]quinoline-6-carboxylic acid” (Bioorg Med Chem, 2008).
